23 compounds from ChEMBL document CHEMBL4270594, “Design, synthesis and pharmacological evaluation of new 3-(1H-benzimidazol-2-yl)quinolin-2(1H)-one derivatives as potential antitumor agents” (Eur J Med Chem, 2018) can be followed below.

In general, IC50 refers to the point on the concentration scale where inhibition reaches its midpoint. The low end stands for higher potency, the high end for lower potency. A word on the T/C: it is the result in the treated group divided by that in the control group, in per cent.

Assay [1] concerns HepG2. Briefly: Cytotoxicity against human HepG2 cells after 48 hrs by MTT assay. In kind it is functional, cell-based. The following applies: HepG2, 48 h. In outline: (§1)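 MTT cytotoxicity assay run against HepG2 and BEL-7404 liver cancer, SK-OV-3 ovarian, NCI-H460 large-cell lung cancer and HL-7702 normal liver cells. 5-fluorouracil and cisplatin served as positive controls. IC50 is given as mean ± SD of three repeat experiments.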
In general terms: Tetrazolium dyes change colour on reduction, which living cells bring about.

Assay [2] concerns BEL-7404 tumor cell line. Briefly: Cytotoxicity against human Bel7404 cells after 48 hrs by MTT assay. The following applies: BEL-7404, 48 h. In kind it is functional, cell-based. In outline:
as §1

Another assay relates to NCI-H460. Briefly: Cytotoxicity against human NCI-H460 cells after 48 hrs by MTT assay. In kind it is functional, cell-based. The following applies: NCI-H460, 48 h. An outline of the steps:
as §1

In another assay the test system is L02. Briefly: Cytotoxicity against human HL-7702 cells after 48 hrs by MTT assay. In kind it is cell-based. The following applies: L02, 48 h. In outline: as §1
In another assay the test system is SK-OV-3. Briefly: Cytotoxicity against human SKOV3 cells after 48 hrs by MTT assay. The assay is classed as functional, cell-based. Particulars: SK-OV-3, 48 h. An outline of the steps: as §1
The test system of assay [3] is BEL-7404 tumor cell line. Briefly: Antitumor activity against human Bel7404 cells xenografted in Balb/c nude mouse assessed as tumor growth inhibition at 25 mg/kg/2 days, ip for 20 days measured on day 21 post last dose relative to control. The assay is classed as functional. Particulars: BEL-7404, ip, read-out: TGI. A general note: Xenograft models place foreign cells or tissue in a host animal.

Assay [4] concerns BEL-7404 tumor cell line. Briefly: Antitumor activity against human Bel7404 cells xenografted in Balb/c nude mouse assessed as relative tumor volume increment rate at 25 mg/kg/2 days, ip for 20 days measured on day 21 post last dose relative to control. The assay is classed as functional.
Assay [5] deals with HepG2. Briefly: Upregulation of p53 protein expression in human HepG2 cells at 10 uM after 12 hrs by Western blot analysis. The assay is classed as functional, cell-based. In general terms: A western blot detects proteins with antibodies after separation by electrophoresis.

Active and inactive are the calls of the source. No cut-off for these calls is given here. Bounds are passed on as bounds.

Take `COc1ccc2[nH]c(=O)c(-c3nc4ccccc4[nH]3)cc2c1`: the IC50 in the assay with HepG2 [1], in the assay on BEL-7404 tumor cell line [2], in the assay with NCI-H460, in the assay with L02 and in the assay on SK-OV-3 was > 100 µM each time.

Consider `O=c1[nH]cc(F)c(=O)[nH]1` [FLUOROURACIL], for which the inhibition in vivo at 25 mg/kg in the assay on BEL-7404 tumor cell line [3] came out at 34.5%. The IC50 in the assay on BEL-7404 tumor cell line [2] came to 40.2 µM. Further, the T/C with BEL-7404 tumor cell line [4] is recorded as 56.1%.

For `Cc1cc2nc(-c3cc4cc5c(cc4[nH]c3=O)OCO5)[nH]c2cc1C`, the 50% inhibitory concentration (IC50) was 18.7 µM with HepG2 [1]; 15.7 µM with BEL-7404 tumor cell line [2]; 23.8 µM in the assay on NCI-H460; > 100 µM in the assay with L02; 10.6 µM in the assay with SK-OV-3.

With `O=c1[nH]c2ccccc2cc1-c1nc2cc(Br)ccc2[nH]1`, the IC50 with HepG2 [1] was 10.8 µM; in the assay with BEL-7404 tumor cell line [2] it was 14.5 µM; in the assay on NCI-H460, 16.8 µM; in the assay with L02, > 100 µM; with SK-OV-3, 11.4 µM.

Regarding `O=c1[nH]c2cc3c(cc2cc1-c1nc2cc(F)ccc2[nH]1)OCO3`, the half-maximal inhibitory concentration (IC50) is 12.4 µM in the assay on HepG2 [1]; 10.3 µM with BEL-7404 tumor cell line [2]; > 100 µM with NCI-H460; > 100 µM with L02; > 100 µM in the assay on SK-OV-3.

Consider `COc1ccc2[nH]c(=O)c(-c3nc4cc(F)ccc4[nH]3)cc2c1`, for which the IC50 in the assay on HepG2 [1], with BEL-7404 tumor cell line [2], with NCI-H460, with L02 and with SK-OV-3 was > 100 µM in each case.

On to `COc1ccc2[nH]c(=O)c(-c3nc4cc(Br)ccc4[nH]3)cc2c1`, for which the 50% inhibitory concentration (IC50) with HepG2 [1], with BEL-7404 tumor cell line [2], with NCI-H460, in the assay with L02 and with SK-OV-3 was > 100 µM in each case.

For `O=c1[nH]c2ccccc2cc1-c1nc2cc(F)ccc2[nH]1`, the IC50 in the assay on HepG2 [1] is 15.2 µM; in the assay on BEL-7404 tumor cell line [2], 27.4 µM; in the assay on NCI-H460 it was 24.2 µM; in the assay on L02, > 100 µM; in the assay on SK-OV-3 it was 18.3 µM.

Consider `O=c1[nH]c2ccccc2cc1-c1nc2cc([N+](=O)[O-])ccc2[nH]1`, for which the IC50 with HepG2 [1], with BEL-7404 tumor cell line [2], with NCI-H460, in the assay on L02 and in the assay with SK-OV-3 was > 100 µM in each case.

Regarding `COc1ccc2[nH]c(=O)c(-c3nc4cc(Cl)ccc4[nH]3)cc2c1`, the IC50 with HepG2 [1], in the assay with BEL-7404 tumor cell line [2], in the assay with NCI-H460, with L02 and in the assay with SK-OV-3 was > 100 µM in each case.

For `Cc1ccc2[nH]c(=O)c(-c3nc4cc(Br)ccc4[nH]3)cc2c1`, the IC50 with HepG2 [1], with BEL-7404 tumor cell line [2], in the assay on NCI-H460, in the assay on L02 and in the assay on SK-OV-3 was > 100 µM throughout.

With `O=c1[nH]c2ccccc2cc1-c1nc2ccccc2[nH]1`, the IC50 in the assay on HepG2 [1] is 29.6 µM; with BEL-7404 tumor cell line [2], > 100 µM; with NCI-H460, > 100 µM; in the assay with L02, > 100 µM; in the assay with SK-OV-3, 13.8 µM. Also, the result in the assay with HepG2 [5] was inactive.

Consider `Cc1cc2nc(-c3cc4ccccc4[nH]c3=O)[nH]c2cc1C`, for which the half-inhibitory concentration (IC50) in the assay with HepG2 [1], with BEL-7404 tumor cell line [2], in the assay with NCI-H460, in the assay with L02 and with SK-OV-3 was > 100 µM each time.

For the compound `Cc1ccc2[nH]c(=O)c(-c3nc4ccccc4[nH]3)cc2c1`, the IC50 in the assay on HepG2 [1], with BEL-7404 tumor cell line [2], in the assay with NCI-H460, with L02 and in the assay with SK-OV-3 was > 100 µM in each case.

As to `COc1ccc2[nH]c(=O)c(-c3nc4cc([N+](=O)[O-])ccc4[nH]3)cc2c1`, the half-inhibitory concentration (IC50) in the assay with HepG2 [1], in the assay with BEL-7404 tumor cell line [2], in the assay on NCI-H460, in the assay with L02 and in the assay with SK-OV-3 was > 100 µM in each case.

In the case of `Cc1ccc2[nH]c(=O)c(-c3nc4cc(C)c(C)cc4[nH]3)cc2c1`, the IC50 in the assay on HepG2 [1], with BEL-7404 tumor cell line [2], in the assay with NCI-H460, in the assay on L02 and in the assay on SK-OV-3 was > 100 µM in each case.

Take `O=c1[nH]c2cc3c(cc2cc1-c1nc2cc(Br)ccc2[nH]1)OCO3`: the IC50 with HepG2 [1], in the assay on BEL-7404 tumor cell line [2], with NCI-H460, with L02 and in the assay on SK-OV-3 was > 100 µM in each case.

In the case of `Cc1ccc2[nH]c(=O)c(-c3nc4cc([N+](=O)[O-])ccc4[nH]3)cc2c1`, the IC50 in the assay with HepG2 [1], in the assay with BEL-7404 tumor cell line [2], with NCI-H460, in the assay on L02 and in the assay on SK-OV-3 was > 100 µM each time.

Take `Cc1ccc2[nH]c(=O)c(-c3nc4cc(Cl)ccc4[nH]3)cc2c1`: the concentration for half-maximal inhibition (IC50) in the assay with HepG2 [1] is 26.6 µM; in the assay on BEL-7404 tumor cell line [2], 39 µM; in the assay with NCI-H460, 36.5 µM; in the assay on L02, > 100 µM; with SK-OV-3 it was 33 µM.

With `O=c1[nH]c2cc3c(cc2cc1-c1nc2ccccc2[nH]1)OCO3`, the half-maximal inhibitory concentration (IC50) in the assay with HepG2 [1] was 25.6 µM; in the assay with BEL-7404 tumor cell line [2] it was > 100 µM; with NCI-H460 it was > 100 µM; with L02 it was > 100 µM; with SK-OV-3 it was 32.2 µM.

In the case of `O=c1[nH]c2cc3c(cc2cc1-c1nc2cc([N+](=O)[O-])ccc2[nH]1)OCO3`, the half-maximal inhibitory concentration (IC50) in the assay on HepG2 [1], in the assay with BEL-7404 tumor cell line [2], in the assay with NCI-H460, in the assay on L02 and in the assay with SK-OV-3 was > 100 µM throughout.

As to `Cc1ccc2[nH]c(=O)c(-c3nc4cc(F)ccc4[nH]3)cc2c1`, the 50% inhibitory concentration (IC50) with HepG2 [1], in the assay with BEL-7404 tumor cell line [2], in the assay with NCI-H460, in the assay with L02 and in the assay on SK-OV-3 was > 100 µM in each case.

For the compound `COc1ccc2[nH]c(=O)c(-c3nc4cc(C)c(C)cc4[nH]3)cc2c1`, the IC50 in the assay with HepG2 [1], in the assay with BEL-7404 tumor cell line [2], in the assay with NCI-H460, with L02 and in the assay with SK-OV-3 was > 100 µM in each case.
